Results gathered from unrelated publications.
Protocols differ between the studies behind these lines.
Target: Sodium-dependent noradrenaline transporter (SLC6A2, Homo sapiens, UniProt P23975)

SMILES | read-out | action | technique | cell line | tested at | inhibition [%]
CN1CCN(CCCOc2ccc(=O)n(-c3ccc(Cl)c(Cl)c3)n2)CC1 | ligand displacement |  |  |  | 1 µM | 14.4
COc1cc(NC(C)=O)c(Cl)cc1C(=O)Nc1nccs1 | cell-free assay |  |  |  | 10 µM | 1.8
CCN(Cc1ccccc1C(F)(F)F)C(=O)C1CCN(S(=O)(=O)c2ccc3[nH]ncc3c2)CC1 | ligand displacement |  | radioligand |  | 10 µM | 20
Clc1ccc(C(c2ccccc2)c2nnnn2CCCCN2CCC(CCc3ccccc3)CC2)cc1 (stereo not drawn) | transporter uptake | inhibitor |  | HEK293 | 1 µM | 72.4
CCN(CC)c1ccc(C2Nc3ccc(C(=O)c4ccccc4)cc3NC3=C2C(=O)CC(C)(C)C3)cc1 (stereo not drawn) | ligand displacement |  | radioligand |  | 10 µM | 51
Fc1ccc(C(c2ccc(F)cc2)c2nnnn2CCCCN2CCC(c3ccccc3)CC2)cc1 | transporter uptake | inhibitor |  | HEK293 | 1 µM | 64.4
Ic1cccc2cnccc12 | ligand displacement |  | radioligand |  | 10 µM | 44
O=C1N=C(N2CCCCN2)S/C1=C\c1ccc(F)cc1O | ligand displacement |  | radioligand |  | 10 µM | < 10
O[C@@H]1[C@H](O)[C@@H]2C[C@@H]2[C@H]1n1cnc2c(NCc3cccc(Cl)c3)ncnc21 | ligand displacement |  | radioligand |  | 10 µM | 35
Clc1ccc(C(c2ccc(Cl)cc2)c2nnnn2CCCN2CCC(CCCc3ccccc3)CC2)cc1 | transporter uptake | inhibitor |  | HEK293 | 1 µM | 10.8
O[C@@H]1[C@H](O)[C@@H]2C[C@@H]2[C@H]1n1cnc2c(NCc3cccc(Cl)c3)nc(C#Cc3ccc(F)c(F)c3)nc21 | ligand displacement |  | radioligand |  | 10 µM | 51
N#Cc1cc(Cn2c(N3CCCC3)nc3ccccc32)ccc1F | ligand displacement |  |  |  | 10 µM | 39.4
